From ChEMBL document CHEMBL3580647, “Discovery of potent indenoisoquinoline topoisomerase I poisons lacking the 3-nitro toxicophore” (J Med Chem, 2015)
Calls of active or inactive are those of the source. The calls are words filed in the database; no cut-off is given here.

Assays:
[1] = (§1) Growth inhibition of human NCI60 cells assessed as cell growth at 10 uM; format: functional; details: read-out: Activity
In short: (§2)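 NCI-60 single-dose screen at 10 μM across ~60 human cancer cell lines. Reported as growth percent relative to vehicle-treated control, averaged over all lines tested as a mean growth percent.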

[2] = biological target: T1, DNA topoisomerase 1 (Homo sapiens) (UniProt P11387); assay: Inhibition of recombinant topoisomerase 1 (unknown origin) assessed as DNA cleavage using 3'-[32P]-labeled 117-bp DNA oligonucleotide at 1 uM by PAGE assay; design: Activity: scale not given: the % may be the effect or the level left
T1 sequence (whole entry): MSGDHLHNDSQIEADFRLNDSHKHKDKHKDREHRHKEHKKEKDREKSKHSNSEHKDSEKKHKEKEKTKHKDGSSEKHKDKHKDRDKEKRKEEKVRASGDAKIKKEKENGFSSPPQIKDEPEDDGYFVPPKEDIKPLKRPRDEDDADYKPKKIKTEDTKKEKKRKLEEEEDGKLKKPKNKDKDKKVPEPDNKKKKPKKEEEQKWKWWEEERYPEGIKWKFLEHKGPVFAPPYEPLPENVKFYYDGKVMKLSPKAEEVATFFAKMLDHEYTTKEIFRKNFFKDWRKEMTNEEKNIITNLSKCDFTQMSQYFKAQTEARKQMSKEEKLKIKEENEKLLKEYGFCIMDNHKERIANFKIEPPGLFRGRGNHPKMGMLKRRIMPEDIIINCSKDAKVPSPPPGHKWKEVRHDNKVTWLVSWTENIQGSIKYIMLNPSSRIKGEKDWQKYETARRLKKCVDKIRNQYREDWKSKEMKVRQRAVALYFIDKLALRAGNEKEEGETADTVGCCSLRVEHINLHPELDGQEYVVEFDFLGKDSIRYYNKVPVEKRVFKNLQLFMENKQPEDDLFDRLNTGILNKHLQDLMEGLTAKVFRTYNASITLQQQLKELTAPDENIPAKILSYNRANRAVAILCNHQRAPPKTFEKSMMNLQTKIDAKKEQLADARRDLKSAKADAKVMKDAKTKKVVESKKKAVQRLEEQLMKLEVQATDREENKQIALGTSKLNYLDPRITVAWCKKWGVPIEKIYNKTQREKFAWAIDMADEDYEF
In short: (§3)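 Approx. 2 nM 3′-[³²P]-labeled double-stranded DNA incubated with recombinant Top1 and compound at 0.1, 1, 10 or 100 μM for 20 min at 25 °C. Stopped with 0.5% SDS and run on a denaturing gel. […] Run twice.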

[3] = system: HOP-62; assay: Growth inhibition of human HOP62 cells by five-dose growth inhibition assay; format: functional
[4] = Growth inhibition of human SF539 cells by five-dose growth inhibition assay; format: functional; details: SF-539
[5] = system: OVCAR-3; assay: Growth inhibition of human OVCAR3 cells by five-dose growth inhibition assay; format: functional
[6] = system: DU-145; assay: Growth inhibition of human DU145 cells by five-dose growth inhibition assay; format: functional
[7] = system: SN12C; assay: Growth inhibition of human SN12C cells by five-dose growth inhibition assay; format: functional
[8] = system: HCT-116; assay: Growth inhibition of human HCT116 cells by five-dose growth inhibition assay; format: functional
[9] = system: MCF7; assay: Growth inhibition of human MCF7 cells by five-dose growth inhibition assay; format: functional
[10] = system: UACC-62; assay: Growth inhibition of human UACC62 cells by five-dose growth inhibition assay; format: functional
[11] = system: NCI60; assay: as §1; format: functional; in short: as §2
[12] = biological target: T1, DNA topoisomerase 1 (Homo sapiens); assay: Inhibition of recombinant topoisomerase 1 (unknown origin) assessed as DNA cleavage using 3'-[32P]-labeled 117-bp DNA oligonucleotide at 100 uM by PAGE assay; in short: as §3
[13] = biological target: T1, DNA topoisomerase 1 (Homo sapiens); assay: Inhibition of recombinant topoisomerase 1 (unknown origin) assessed as DNA cleavage using 3'-[32P]-labeled 117-bp DNA oligonucleotide at 10 uM by PAGE assay; in short: as §3
[14] = biological target: T1, DNA topoisomerase 1 (Homo sapiens); assay: Inhibition of recombinant topoisomerase 1 (unknown origin) assessed as DNA cleavage using 3'-[32P]-labeled 117-bp DNA oligonucleotide at 0.1 uM by PAGE assay; in short: as §3

## O=C1c2ccccc2-c2c1c1ccncc1c(=O)n2CCCn1ccnc1
[1]
  growth at 10 µM: 47.5%
[2]
  Activity: 20%

## O=C1c2ccccc2-c2c1c1ccc(Br)cc1c(=O)n2CCCn1ccnc1
[3]
  GI50: 513 nM
[4]
  GI50: 676 nM
[5]
  GI50: 3310 nM
[1]
  growth at 10 µM: 27.3%
[6]
  GI50: 676 nM
[7]
  GI50: 468 nM
[8]
  GI50: 251 nM
[2]
  Activity: 50%
[9]
  GI50: 191 nM
[10]
  GI50: 427 nM

## O=C1c2ccccc2-c2c1c1ccc(Br)cc1c(=O)n2C[C@H](O)CO
[1]
  growth at 10 µM: 46.8%
[2]
  Activity: 50%

## O=C1c2ccccc2-c2c1c1cc(C(F)(F)F)ccc1c(=O)n2CCCn1ccnc1
[1]
  growth at 10 µM: 49.3%
[2]
  Activity: 20%

## COC(=O)c1ccc2c3c(n(C[C@H](O)CO)c(=O)c2c1)-c1ccccc1C3=O
[11]
  Activity: inactive
[2]
  Activity: 20%

## O=C1c2ccccc2-c2c1c1ccc([N+](=O)[O-])cc1c(=O)n2C[C@H](O)CO
[2]
  Activity: 100%

## O=C1c2ccccc2-c2c1c1ccc(I)cc1c(=O)n2CCCn1ccnc1
[3]
  GI50: 437 nM
[4]
  GI50: 550 nM
[5]
  GI50: 3890 nM
[1]
  growth at 10 µM: 43.5%
[6]
  GI50: 603 nM
[7]
  GI50: 708 nM
[8]
  GI50: 200 nM
[2]
  Activity: 50%
[9]
  GI50: 74 nM
[10]
  GI50: 2290 nM

## O=C1c2ccccc2-c2c1c1ccc([N+](=O)[O-])cc1c(=O)n2CCCn1ccnc1
[2]
  Activity: 100%
[9]
  GI50: 2170 nM

## N#Cc1ccc2c3c(n(CCCN4CCOCC4)c(=O)c2c1)-c1ccccc1C3=O
[1]
  growth at 10 µM: 102%
[2]
  Activity: 50%

## CS(=O)(=O)c1ccc2c3c(n(C[C@H](O)CO)c(=O)c2c1)-c1ccccc1C3=O
[1]
  growth at 10 µM: 96.7%
[2]
  Activity: 50%

## N#Cc1ccc2c3c(n(C[C@H](O)CO)c(=O)c2c1)-c1ccccc1C3=O
[1]
  growth at 10 µM: 42.6%
[2]
  Activity: 20%

## O=C1c2ccccc2-c2c1c1ccc(F)cc1c(=O)n2CCCN1CCOCC1
[12]
  inhibition: Active
[3]
  GI50: 2090 nM
[4]
  GI50: 2950 nM
[5]
  GI50: 4270 nM
[1]
  growth at 10 µM: 30.3%
[7]
  GI50: 2340 nM
[8]
  GI50: 1290 nM
[13]
  inhibition: Active
[2]
  Activity: 75%
  inhibition: Active
[9]
  GI50: 347 nM
[14]
  inhibition: Active
[10]
  GI50: 1380 nM

## COC(=O)c1ccc2c3c(n(CCCN4CCOCC4)c(=O)c2c1)-c1ccccc1C3=O
[1]
  growth at 10 µM: 87.5%
[2]
  Activity: 20%

## O=C1c2ccccc2-c2c1c1ccc(F)cc1c(=O)n2C[C@H](O)CO
[1]
  growth at 10 µM: 61.1%
[2]
  Activity: 50%

## O=C1c2ccccc2-c2c1c1ccncc1c(=O)n2CCCN1CCOCC1
[11]
  Activity: inactive
[2]
  Activity: 50%

## CN(C)CCCn1c2c(c3ccncc3c1=O)C(=O)c1ccccc1-2
[4]
  GI50: 708 nM
[6]
  GI50: 977 nM
[7]
  GI50: 955 nM
[2]
  Activity: 50%
[9]
  GI50: 331 nM

## COC(=O)c1ccc2c3c(n(CCCn4ccnc4)c(=O)c2c1)-c1ccccc1C3=O
[3]
  GI50: 589 nM
[4]
  GI50: 490 nM
[5]
  GI50: 100000 nM
[1]
  growth at 10 µM: 62.1%
[6]
  GI50: 692 nM
[7]
  GI50: 525 nM
[8]
  GI50: 398 nM
[2]
  Activity: 50%
[9]
  GI50: 316 nM
[10]
  GI50: 100000 nM

## O=C1c2ccccc2-c2c1c1ccc(C(F)(F)F)cc1c(=O)n2C[C@H](O)CO
[1]
  growth at 10 µM: 52.2%
[2]
  Activity: 20%

## O=C1c2ccccc2-c2c1c1ccc(I)cc1c(=O)n2CCCN1CCOCC1
[12]
  inhibition: Active
[1]
  growth at 10 µM: 96%
[13]
  inhibition: Active
[2]
  Activity: 20%
  inhibition: Active
[14]
  inhibition: Active

## N#Cc1ccc2c3c(n(CCCn4ccnc4)c(=O)c2c1)-c1ccccc1C3=O
[3]
  GI50: 537 nM
[4]
  GI50: 501 nM
[5]
  GI50: 4680 nM
[1]
  growth at 10 µM: 41.1%
[6]
  GI50: 562 nM
[7]
  GI50: 575 nM
[8]
  GI50: 112 nM
[2]
  Activity: 50%
[9]
  GI50: 33 nM
[10]
  GI50: 407 nM

## O=C1c2ccccc2-c2c1c1ccc(C(F)(F)F)cc1c(=O)n2CCCn1ccnc1
[3]
  GI50: 407 nM
[4]
  GI50: 1290 nM
[5]
  GI50: 1510 nM
[1]
  growth at 10 µM: 6.57%
[6]
  GI50: 1100 nM
[7]
  GI50: 1780 nM
[8]
  GI50: 646 nM
[2]
  Activity: 20%
[9]
  GI50: 257 nM
[10]
  GI50: 537 nM

## O=C1c2ccccc2-c2c1c1ccc(Cl)cc1c(=O)n2CCCN1CCOCC1
[12]
  inhibition: Active
[3]
  GI50: 2140 nM
[4]
  GI50: 2400 nM
[5]
  GI50: 6030 nM
[1]
  growth at 10 µM: 44.7%
[6]
  GI50: 4070 nM
[7]
  GI50: 5010 nM
[8]
  GI50: 1620 nM
[13]
  inhibition: Active
[2]
  Activity: 50%
  inhibition: Active
[9]
  GI50: 372 nM
[14]
  inhibition: Active
[10]
  GI50: 3310 nM

## CSc1ccc2c3c(n(C[C@H](O)CO)c(=O)c2c1)-c1ccccc1C3=O
[3]
  GI50: 1820 nM
[4]
  GI50: 2340 nM
[5]
  GI50: 4370 nM
[1]
  growth at 10 µM: 39.7%
[6]
  GI50: 2510 nM
[7]
  GI50: 1950 nM
[8]
  GI50: 741 nM
[2]
  Activity: 20%
[9]
  GI50: 427 nM
[10]
  GI50: 1380 nM

## O=C1c2ccccc2-c2c1c1ccc([N+](=O)[O-])cc1c(=O)n2CCCN1CCOCC1
[2]
  Activity: 70%

## CSc1ccc2c3c(n(CCCn4ccnc4)c(=O)c2c1)-c1ccccc1C3=O
[1]
  growth at 10 µM: 42.6%
[2]
  Activity: 20%

## O=C1c2ccccc2-c2c1c1ccc(Cl)cc1c(=O)n2CCCn1ccnc1
[12]
  inhibition: Active
[4]
  GI50: 204 nM
[1]
  growth at 10 µM: 0.06%
[7]
  GI50: 110 nM
[13]
  inhibition: Active
[2]
  Activity: 75%
  inhibition: Active
[9]
  GI50: 31 nM
[14]
  inhibition: Active
[10]
  GI50: 74 nM

## O=C1c2ccccc2-c2c1c1cc(C(F)(F)F)ccc1c(=O)n2C[C@H](O)CO
[1]
  growth at 10 µM: 82.7%
[2]
  Activity: 20%

## CS(=O)(=O)c1ccc2c3c(n(CCCn4ccnc4)c(=O)c2c1)-c1ccccc1C3=O
[1]
  growth at 10 µM: 59.4%
[2]
  Activity: 50%

## CC[C@@]1(O)C(=O)OCc2c1cc1n(c2=O)Cc2cc3c(CN(C)C)c(O)ccc3nc2-1 [TOPOTECAN]
[4]
  GI50: 10 nM
[7]
  GI50: 20 nM
[8]
  GI50: 30 nM
[2]
  Activity: 100%

## O=C1c2ccccc2-c2c1c1ccc(F)cc1c(=O)n2CCCn1ccnc1
[12]
  inhibition: Active
[3]
  GI50: 490 nM
[4]
  GI50: 417 nM
[5]
  GI50: 1290 nM
[1]
  growth at 10 µM: -8.15%
[6]
  GI50: 575 nM
[7]
  GI50: 437 nM
[8]
  GI50: 309 nM
[13]
  inhibition: Active
[2]
  Activity: 75%
  inhibition: Active
[9]
  GI50: 135 nM
[14]
  inhibition: Active
[10]
  GI50: 245 nM

## O=C1c2ccccc2-c2c1c1ccc(Cl)cc1c(=O)n2C[C@H](O)CO
[3]
  GI50: 692 nM
[4]
  GI50: 417 nM
[5]
  GI50: 2240 nM
[1]
  growth at 10 µM: 14.5%
[6]
  GI50: 2090 nM
[7]
  GI50: 977 nM
[8]
  GI50: 437 nM
[2]
  Activity: 50%
[9]
  GI50: 257 nM
[10]
  GI50: 398 nM

## O=C1c2ccccc2-c2c1c1ccc(Br)cc1c(=O)n2CCCN1CCOCC1
[1]
  growth at 10 µM: 84%
[2]
  Activity: 75%
